ChEMBL document CHEMBL1148898, “New ring C-seco limonoids from Brazilian Melia azedarach and their cytotoxic activity” (J Nat Prod, 2004)
Activity calls are given as the source filed them. No cut-off for these calls is given here.

Experiments:
[1] = (§1) Cytotoxicity against human HeLaS3 cells after 72 hrs by WST1 assay; assay type: functional, cell-based; conditions: HeLa S3, 72 h
Procedure, shortened: (§2)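 HeLa S3 cells seeded at 500 cells/well in minimum essential medium and cultured overnight. Compounds then added at final concentrations of 0.1, 1, 10 and 100 µM and incubated 72 h. WST-1 (Cell Counting Kit) added per manufacturer's protocol, followed by a further 2 h incubation. Absorbance read at 450 nm.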

[2] = Toxicity in brine shrimp at 100 ug/mL; assay type: organism-based; conditions: artemia, in vivo; read-out: Activity
HeLa S3 = assay: as §1; assay type: functional, cell-based; procedure, shortened: as §2

Compound | IC50 [1] [µM] | mortality at 100 ug/mL [2] [%] | Activity (HeLa S3)
C/C=C(\C)C(=O)O[C@@H]1[C@@H]2OC[C@]3(C)[C@H](OC(C)=O)C[C@H](OC(=O)/C(C)=C/C)[C@@](C)([C@@H]23)[C@H]2CC(=O)O[C@H]3C[C@@H](c4ccoc4)C(C)=C3[C@]12C [1-O-DEACETYL-1-O-TIGLOYLOHCHINOLIDE B] | 33.8 | 100 | 
C/C=C(\C)C(=O)O[C@@H]1[C@@H]2OC[C@]3(C)[C@H](OC(C)=O)C[C@H](OC(=O)c4ccccc4)[C@@](C)([C@@H]23)[C@H]2CC(=O)O[C@H]3C[C@@H](c4ccoc4)C(C)=C3[C@]12C [1-O-DEACETYL-1-O-BENZOYLOHCHINOLIDE B] | 33 | 100 | 
C/C=C(\C)C(=O)O[C@H]1C[C@@H](OC(C)=O)[C@@]2(C)CO[C@H]3[C@@H](OC(=O)c4ccccc4)[C@@]4(C)C5=C(C)[C@H](c6ccoc6)C[C@@H]5OC(=O)C[C@@H]4[C@]1(C)[C@@H]32 [1-O-DEACETYL-1-O-TIGLOYLOHCHINOLIDE A] | 29.7 | 100 | 
C/C=C(\C)C(=O)O[C@@H]1[C@@H]2OC[C@]3(C)[C@H](OC(C)=O)C[C@H](O)[C@@](C)([C@@H]23)[C@H]2CC(=O)O[C@H]3C[C@@H](c4ccoc4)C(C)=C3[C@]12C [1-O-DEACETYLOHCHINOLIDE B] | 0.1 | 100 | 
C/C=C(\C)C(=O)O[C@@H]1[C@@H]2OC[C@]3(C)[C@H](OC(C)=O)C[C@H](OC(C)=O)[C@@](C)([C@@H]23)[C@H]2CC(=O)O[C@H]3C[C@@H](c4ccoc4)C(C)=C3[C@]12C [OHCHNOLIDE B] | 40.5 | 100 | 
COC(=O)C[C@@H]1[C@]2(C)C3=C(C)[C@H](c4ccoc4)C[C@H]3O[C@@H]2[C@H](OC(C)=O)[C@H]2[C@](C)(C=O)[C@H](O)C[C@H](OC(=O)c3ccccc3)[C@]12C |  | 100 | inactive
C/C=C(\C)C(=O)O[C@H]1C[C@@H](O)[C@@](C)(C=O)[C@@H]2[C@@H](OC(C)=O)[C@H]3O[C@@H]4C[C@@H](c5ccoc5)C(C)=C4[C@@]3(C)[C@@H](CC(=O)OC)[C@@]12C [OHCHINOLAL] |  | 100 | inactive
CC(=O)O[C@@H]1C[C@H](O)[C@@]2(C)[C@H]3[C@@H](OC[C@]13C)[C@@H](OC(=O)c1ccccc1)[C@@]1(C)C3=C(C)[C@H](c4ccoc4)C[C@@H]3OC(=O)C[C@@H]12 [1-O-DEACETYLOHCHINOLIDE A] | 2.4 | 100 | 
CC(=O)O[C@H]1C[C@@H](OC(C)=O)[C@@]2(C)CO[C@H]3[C@@H](OC(=O)c4ccccc4)[C@@]4(C)C5=C(C)[C@H](c6ccoc6)C[C@@H]5OC(=O)C[C@@H]4[C@]1(C)[C@@H]32 [OHCHNOLIDE A] |  | 100 | inactive
O=c1[nH]cc(F)c(=O)[nH]1 [FLUOROURACIL] | 5.4 |  | 
COC(=O)C[C@@H]1[C@]2(C)C3=C(C)[C@H](c4ccoc4)C[C@H]3O[C@@H]2[C@H](OC(C)=O)[C@H]2[C@](C)(C=O)[C@H](O)C[C@H](OC(=O)/C=C/c3ccccc3)[C@]12C |  | 100 | inactive
